Laboratory results taken from ChEMBL document CHEMBL1133087, “Radioiodinated N-(2-diethylaminoethyl)benzamide derivatives with high melanoma uptake: structure-affinity relationships, metabolic fate, and intracellular localization” (J Med Chem, 2000).

Experiments:
Mus musculus [1] = assay: Biodistribution was studied by injecting intravenously into C57B1/6 mice bearing subcutaneously transplanted B16 kidney after 1 hr.; format: ADME, organism-based; details: in vivo, iv
Mus musculus [2] = assay: Biodistribution was studied by injecting intravenously into C57B1/6 mice bearing subcutaneously transplanted B16 melanoma after 6 hr.; format: ADME, organism-based; details: in vivo, iv
Mus musculus [3] = assay: Biodistribution was studied by injecting intravenously into C57B1/6 mice bearing subcutaneously transplanted B16 muscle after 6 hr.; format: ADME, organism-based, Muscle tissue; details: in vivo, iv
Mus musculus [4] = assay: Biodistribution was studied by injecting intravenously into C57B1/6 mice bearing subcutaneously transplanted B16 brain after 1 hr.; format: ADME, organism-based; details: in vivo, iv
Mus musculus [5] = assay: Biodistribution was studied by injecting intravenously into C57B1/6 mice bearing subcutaneously transplanted B16 spleen after 1 hr.; format: ADME, organism-based; details: in vivo, iv
Mus musculus [6] = assay: Biodistribution was studied by injecting intravenously into C57B1/6 mice bearing subcutaneously transplanted B16 […] after 6 hr.; format: ADME, organism-based; details: in vivo, iv
[7] = The lipophilicity was measured in an octanol/water system at pH 7.4.; format: physicochemical
Procedure, shortened: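 HPLC-purified no-carrier-added radioiodinated benzamide was added to 0.067 M phosphate buffer at pH 7.4 with an equal volume of 1-octanol. The mixture was vortexed to equilibrium, centrifuged and the phases separated. Each phase was γ-counted, with log P = log(cpm octanol/cpm buffer).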

Mus musculus [8] = assay: Biodistribution was studied by injecting intravenously into C57B1/6 mice bearing subcutaneously transplanted B16 heart after 6 hr.; format: ADME, organism-based; details: in vivo, iv
Mus musculus [9] = assay: Biodistribution was studied by injecting intravenously into C57B1/6 mice bearing subcutaneously transplanted B16 blood after 24 hr; format: ADME, organism-based; details: in vivo, iv
Mus musculus [10] = assay: Biodistribution was studied by injecting intravenously into C57B1/6 mice bearing subcutaneously transplanted B16 liver after 1 hr.; format: ADME, organism-based; details: in vivo, iv
Mus musculus [11] = assay: Biodistribution was studied by injecting intravenously into C57B1/6 mice bearing subcutaneously transplanted B16 blood after 6 hr.; format: ADME, organism-based; details: in vivo, iv
Mus musculus [12] = assay: Amount of urinary radioactivity collected within 4 hr after iv injection into C57B1/6 mice was analyzed by RP-HPLC.; format: ADME, organism-based, Urine; details: in vivo
Mus musculus [13] = assay: Biodistribution was studied by injecting intravenously into C57B1/6 mice bearing subcutaneously transplanted B16 melanoma after 1 hr.; format: ADME, organism-based; details: in vivo, iv
Mus musculus [14] = assay: Biodistribution was studied by injecting intravenously into C57B1/6 mice bearing subcutaneously transplanted B16 lung after 1 hr.; format: ADME, organism-based; details: in vivo, iv
Mus musculus [15] = assay: Biodistribution was studied by injecting intravenously into C57B1/6 mice bearing subcutaneously transplanted B16 liver after 24 hr.; format: ADME, organism-based; details: in vivo, iv
Mus musculus [16] = assay: Biodistribution was studied by injecting intravenously into C57B1/6 mice bearing subcutaneously transplanted B16 kidney after 24 hr.; format: ADME, organism-based; details: in vivo, iv
Mus musculus [17] = assay: Biodistribution was studied by injecting intravenously into C57B1/6 mice bearing subcutaneously transplanted B16 blood after 1 hr.; format: ADME, organism-based; details: in vivo, iv
Mus musculus [18] = assay: Biodistribution was studied by injecting intravenously into C57B1/6 mice bearing subcutaneously transplanted B16 muscle after 1 hr.; format: ADME, organism-based, Muscle tissue; details: in vivo, iv
Mus musculus [19] = assay: Biodistribution was studied by injecting intravenously into C57B1/6 mice bearing subcutaneously transplanted B16 spleen after 24 hr.; format: ADME, organism-based; details: in vivo, iv
Mus musculus [20] = assay: Biodistribution was studied by injecting intravenously into C57B1/6 mice bearing subcutaneously transplanted B16 heart after 1 hr.; format: ADME, organism-based; details: in vivo, iv
Mus musculus [21] = assay: Biodistribution was studied by injecting intravenously into C57B1/6 mice bearing subcutaneously transplanted B16 muscle after 24 hr.; format: ADME, organism-based, Muscle tissue; details: in vivo, iv
Mus musculus [22] = assay: Biodistribution was studied by injecting intravenously into C57B1/6 mice bearing subcutaneously transplanted B16 liver after 6 hr.; format: ADME, organism-based; details: in vivo, iv
Mus musculus [23] = assay: Biodistribution was studied by injecting intravenously into C57B1/6 mice bearing subcutaneously transplanted B16 lung after 24 hr.; format: ADME, organism-based; details: in vivo, iv
Mus musculus [24] = assay: Biodistribution was studied by injecting intravenously into C57B1/6 mice bearing subcutaneously transplanted B16 kidney after 6 hr.; format: ADME, organism-based; details: in vivo, iv
Mus musculus [25] = assay: Biodistribution was studied by injecting intravenously into C57B1/6 mice bearing subcutaneously transplanted B16 melanoma after 24 hr.; format: ADME, organism-based; details: in vivo, iv
Mus musculus [26] = assay: Biodistribution was studied by injecting intravenously into C57B1/6 mice bearing subcutaneously transplanted B16 brain after 6 hr.; format: ADME, organism-based; details: in vivo, iv
Mus musculus [27] = assay: Biodistribution was studied by injecting intravenously into C57B1/6 mice bearing subcutaneously transplanted B16 lung after 6 hr.; format: ADME, organism-based; details: in vivo, iv
Mus musculus [28] = assay: Biodistribution was studied by injecting intravenously into C57B1/6 mice bearing subcutaneously transplanted B16 heart after 24 hr.; format: ADME, organism-based; details: in vivo, iv
Mus musculus [29] = assay: Biodistribution was studied by injecting intravenously into C57B1/6 mice bearing subcutaneously transplanted B16 brain after 24 hr.; format: ADME, organism-based; details: in vivo, iv

ID/g (Mus musculus [1]) [%]	ID/g (Mus musculus [2]) [%]	ID/g (Mus musculus [3]) [%]	ID/g (Mus musculus [4]) [%]	ID/g (Mus musculus [5]) [%]	ID/g (Mus musculus [6]) [%]	logD [7]	ID/g (Mus musculus [8]) [%]	ID/g (Mus musculus [10]) [%]	ID/g (Mus musculus [11]) [%]	ID (Mus musculus [12]) [%]	ID/g (Mus musculus [13]) [%]	ID/g (Mus musculus [14]) [%]	ID/g (Mus musculus [17]) [%]	ID/g (Mus musculus [18]) [%]	ID/g (Mus musculus [20]) [%]	ID/g (Mus musculus [22]) [%]	ID/g (Mus musculus [24]) [%]	ID/g (Mus musculus [26]) [%]	ID/g (Mus musculus [27]) [%]	other results	SMILES
4.53	16.48	0.43	0.64	5.06	1.84	1.81	0.94	11.32	1.86	34	16.61	3.16	2.32	0.94	1.91	9.61	2.08	0.15	2.07	ID/g (Mus musculus [9]): 0.19%; ID/g (Mus musculus [15]): 4.54%; ID/g (Mus musculus [16]): 0.46%; ID/g (Mus musculus [19]): 0.38%; ID/g (Mus musculus [21]): 0.01%; ID/g (Mus musculus [23]): 0.26%; ID/g (Mus musculus [25]): 8.02%; ID/g (Mus musculus [28]): 0.13%; ID/g (Mus musculus [29]): 0.02%	CCN(CC)CCNC(=O)c1cc(Br)c(N)c(I)c1OC
5.09	23.32	0.44	0.62	6.55	2.09	1.78	1.05	8.03	2.56	16	21.87	5.53	3.3	1.37	2.1	9.86	1.97	0.19	3.02	ID/g (Mus musculus [9]): 0.21%; ID/g (Mus musculus [15]): 3.72%; ID/g (Mus musculus [16]): 0.4%; ID/g (Mus musculus [19]): 0.17%; ID/g (Mus musculus [21]): 0.03%; ID/g (Mus musculus [23]): 0.25%; ID/g (Mus musculus [25]): 16.06%; ID/g (Mus musculus [28]): 0.09%; ID/g (Mus musculus [29]): 0.02%	CCN(CC)CCNC(=O)c1cc(I)c(NC(C)=O)cc1OC
1.71	6.8	0.04	0.5	2.5	0.15	1.26	0.09	0.88	0.14	71	7.73	1.15	0.46	0.19	0.46	0.26	0.41	0.04	0.19	–	CCN(CC)CCNC(=O)c1cc(I)ccc1OC
1.81	2.32	0.08	0.15	1.26	0.31	1.16	0.13	1.23	0.33	–	8.06	1.41	0.9	0.38	0.63	0.23	0.17	0.02	0.41	–	CCN(CC)CCNC(=O)c1cc(OC)ccc1I
6.89	6.92	0.28	0.18	2	1.57	1.62	0.45	4.92	0.85	–	4.66	3.12	1.93	0.61	1.17	3.43	3.95	0.08	1.06	–	CCN(CC)CCNC(=O)c1cc(I)c(N)cc1OC
6.46	1.2	0.44	0.48	5.62	1.39	1.34	0.58	4.05	1.51	–	6.21	7.98	6.5	1.81	3.19	0.77	1.22	0.09	1.82	–	CCN(CC)CCNC(=O)c1ccc(NC(C)=O)c(I)c1
